Source: PubChem BioAssay
A selection: hits, their analogues and other compounds. The true share with any hit is near 2.1%.
TLR4-MyD88 BLA – inhibitors of human TLR4-MyD88 binding | HeLa CL3-4 TLR4/MyD88 BLA complementation, FRET ratio | AID 861 | O00206+Q99836 | actives 0.18% (n = 200,000) | inhibition, % at 8.4 µM; in the data active means inhibition above about 25%;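 further: 0% = vehicle and 100% = reference inhibitor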
NOD2 RIPK2 PPI – inhibitors of human NOD2-RIPK2 interaction | O43353 | CHO BLA complementation NOD2-RIPK2, CCF4 ratio | inhibition, % at 4.98 µM | actives 0.38% (n = 360,000); in the data active means inhibition above about 21%;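 further: 0% = vehicle only and 100% = reference blocker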
MC4R antag cAMP – blocks human MC4R cAMP signaling. actives 0.48% (n = 360,000). inhibition, % at 6.5 µM. AID 540295. MC4R-expressing cells, MTII-stimulated cAMP, LANCE TR-FRET;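 active means inhibition above its plate's cutoff, the mean of tested wells on that plate plus 3 SD, cut at about 29% in these data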;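 further: 0% = Melanotan II alone and 100% = Melanotan II plus saturating MCL0020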
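System: U2OS-MC4R stable cell line; Technique: Eu-cAMP/anti-cAMP TR-FRET, emission 671 nm; Repeats: single well per compound; Also added: Melanotan II; Dosing: one concentration, 6.5 µM nominal; Schedule: 30-min compound, 1-h challenge, 1-h detection, room temperature.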
MC4R barr agon – human MC4R agonism via beta-arrestin; P32245; U2OS MC4R beta-arrestin complementation, luminescence; percent of melanotan II response, DMSO zero; activation, % at 8.9 µM; actives 0.98% (n = 360,000); AID 540308;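 active means activation above a per-plate cutoff, the mean activation of sample wells on that plate plus 3 SD, cut at about 8% in these data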
beta cell repl – inducers of beta-cell replication in MIN6 cells | MIN6 cells proliferation, ATPlite luminescence, 48 h; cells starved in 0.2% serum; 100% = growth in 10% serum | proliferation, % at 10 µM | actives 0.29% (n = 330,000) | AID 2380;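 active means compounds whose signal lies at least 3.5 SD above the mean of all wells on their plate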;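 further: 0% = DMSO-treated cells in low-serum medium and 100% = 10% serum control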
TLR9-MyD88 inh – blocks human TLR9 binding to MyD88. Q9NR96+Q99836. CHO BLA complementation TLR9-MyD88, CCF4 FRET ratio. inhibition, % at 4.98 µM. actives 0.21% (n = 340,000). AID 504734;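 active means inhibition above the mean over all tested compounds plus 3 SD, cut at about 21% in these data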;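 further: 0% = DMSO only wells and 100% = clavulanate BLA inhibitor control wells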
NOD2 RIPK2 conf – NOD2-RIPK2 interaction inhibition confirmed; shares compounds with NOD2 RIPK2 PPI; CHO cells, NOD2-RIPK2 BLA complementation, CCF4 FRET; inhibition, % at 4.98 µM; actives 70% (n = 1,200);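 active means mean inhibition across replicates above a set limit taken from the earlier primary screen, cut at about 21% in these data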;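 further: 0% = DMSO-only wells and the high end = clavulanate BLA-blocked wells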
NOD2 BLA counter – counter-screen for NOD2-RIPK2 interaction inhibitors: BLA reporter; actives 57% (n = 1,200); shares compounds with NOD2 RIPK2 PPI; AID 624371; inhibition, % at 4.98 µM; CHO BLA reporter, CCF4 FRET ratio, counterscreen;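 active means mean inhibition above the low-control mean inhibition plus three low-control SD, cut at about 11% in these data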;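 further: 0% = DMSO only wells and 100% = clavulanate high control wells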
* hit, by the source's call; . = no result shown.

SMILES | TLR4-MyD88 BLA | NOD2 RIPK2 PPI | MC4R antag cAMP | MC4R barr agon | beta cell repl | TLR9-MyD88 inh | NOD2 RIPK2 conf | NOD2 BLA counter
CN(CC(=O)Nc1c(Cl)cccc1Cl)C(=O)c1ccc2ccccc2n1 | . | 7 | 5 | -4 | -1 | 5 | . | .
CC(C)(C)[C@H](N)C(=O)N[C@H]1CCC2C3CC=C4C[C@@H](O)CC[C@]4(C)C3CC[C@@]21C (some centres not stated) | . | 21* | 1 | 3 | -6 | 6 | 22* | 8
CC(C)(C)NC(=S)N/N=C\c1ccc(-c2ccc([N+](=O)[O-])cc2)o1 | . | 43* | 0 | 0 | -3 | . | 81* | 83*
CCCCNC(=O)C(C)N(CCN(C)C)C(=O)CCCN1C(=O)NC(c2ccc([N+](=O)[O-])cc2)C(C(=O)OCc2ccccc2)=C1C (configuration not stated) | . | 22* | 9 | -1 | . | 0 | 2 | -13
COc1ccc(C(=O)/C=C2/C(=O)Nc3ccccc32)c(OC)c1 | . | 31* | -9 | -3 | -7 | 5 | 30* | -1
FC(F)(F)c1cnc2c(c1)Nc1ccccc1S2 | -2 | 22* | 2 | -1 | -4 | 10 | 9 | 5
COc1ccc(NC(=O)CSc2nc3cccnc3n2C)cc1 | -14 | 32* | 8 | -2 | -4 | -4 | 11 | -4
O=[N+]([O-])/C=C\c1ccc(N2CCCC2)c(F)c1 | 13 | 31* | 9 | -1 | . | 13 | 77* | 22*
CCc1ccc(C(=O)Cn2ncc(Cl)c(Cl)c2=O)cc1 | 12 | 34* | 19 | 4 | -5 | 19 | 40* | 9
COc1ccc(N2C(=O)CC(Sc3nnnn3-c3ccc(F)cc3)C2=O)cc1 (configuration not stated) | 9 | 41* | 25 | -1 | -6 | 17 | 44* | 12*
O=C(c1ccc(F)cc1)C(CN1CCOCC1)c1ccccc1 (configuration not stated) | 17 | 7 | 19 | -1 | -4 | 10 | . | .
CC(Oc1ccccc1)C(=O)N=C1SC2CS(=O)(=O)CC2N1c1ccccc1 (configuration not stated) | . | 12 | 17 | 1 | -1 | 1 | . | .
O=C(CCc1nc2ccccc2c(=O)[nH]1)Nc1nnc(SCc2ccccc2)s1 | . | 3 | -3 | -2 | -4 | 14 | . | .
O=C(NC1CCCCC1)C(c1ccnc2ccccc12)n1c(=O)c(-c2cc3ccccc3[nH]2)nc2ccccc21 (configuration not stated) | . | 51* | . | . | . | . | 50* | 67*
CCC(=O)OCOc1ccc(/C=C2/CCC(CN(C)C)C2=O)cc1 (configuration not stated) | . | 33* | 15 | -3 | . | 10 | 35* | 6
O=[N+]([O-])c1cccc2ccc(/C=C/c3ccc(F)cc3)nc12 | 0 | 1 | -2 | 7 | -3 | -2 | . | .
O=C(Nc1ccc2ccccc2c1)C(C1CC1)n1c(=O)c(-c2cc3ccccc3[nH]2)nc2ccccc21 (configuration not stated) | . | 45* | . | . | . | . | 41* | 66*
O=C(COC(=O)c1cccnc1Cl)Nc1cc(S(=O)(=O)N2CCCCCC2)ccc1Cl | . | 1 | 5 | -1 | 3 | 0 | . | .
COc1ccc(N2CCN(CC(=O)Nc3ccc(C)cc3Br)CC2)cc1 | . | 26* | 3 | 1 | . | -8 | -7 | -7
N#Cc1cc(Oc2cccc3cccnc23)c(-n2nnc3ccccc32)cc1C#N | 3 | 70* | 16 | -3 | -6 | 19 | -11 | -3
CCN1/C(=C/c2ccc3cccc(C)c3[n+]2CC)Sc2ccccc21 | 24 | 8 | -13 | -3 | -6 | 3 | . | .
CCOC(=O)CNc1c(-c2ccc(Cl)cc2)nc2cnccn12 | 6 | 28* | 10 | 1 | -3 | 4 | 25* | 24*
CCOC(=O)c1c(C)oc2ccc(O)c(CN(C)C)c12 | -14 | -10 | 3 | -1 | 0 | 11 | . | .
Cc1cccc(NC(=O)c2ccccc2-c2ccccc2)c1 | 9 | 3 | 4 | 0 | -1 | 12 | . | .
Cn1c(SCC(=O)NNC(=O)Nc2ccccc2)nnc1-c1ccccc1 | . | 24* | 0 | -2 | -2 | 15 | 11 | 10
SMILES | TLR4-MyD88 BLA | NOD2 RIPK2 PPI | MC4R antag cAMP | MC4R barr agon | beta cell repl | TLR9-MyD88 inh | NOD2 RIPK2 conf | NOD2 BLA counter
COP1(=O)C=C[C@H](N(Cc2ccccc2)S(=O)(=O)c2ccccc2[N+](=O)[O-])[C@@H](C)O1 (some centres not stated) | . | -2 | 14 | 1 | -3 | -18 | . | .
COc1ccc(CC(=O)N(Cc2ccccc2)C(C)C)cc1 | . | -4 | 2 | -2 | -2 | 0 | . | .
O=[N+]([O-])c1ccc(N/N=C/c2cccc(O)c2)cc1 | . | 22* | -1 | -2 | -1 | 7 | 24* | 32*
O=C(CN(C(=O)CCC(=O)Nc1ccccn1)c1ccc(F)cc1)NCc1ccc(F)cc1 | . | 3 | 26 | 1 | 0 | 4 | . | .
O=C(NCc1cc(C(F)(F)F)ccc1Cl)c1cccc2c1C(=O)c1ccc(N3CCCCC3)cc1S2(=O)=O | . | -3 | 2 | -1 | -4 | 2 | . | .
COc1ccc(NC(=O)C(C2CC2)n2c(=O)c(-c3ccco3)nc3ccccc32)cc1 (configuration not stated) | . | -9 | . | . | . | . | . | .
Cc1ccc2c(c1)N(C(=O)CCC(=O)N1CCC(C(N)=O)CC1)CCO2 | . | -5 | 14 | 2 | -1 | -6 | . | .
COCCCn1c(SCC(=O)NC2CCCCC2)nnc1-c1ccncc1 | 3 | -6 | 2 | -2 | -2 | -2 | . | .
CN(C)CCCN(C(=O)CCOc1ccccc1)c1nc2ccc(F)cc2s1 | 7 | 47* | -15 | -4 | . | 18 | 17 | 0
CCOc1ccc(CCNC(=O)Cn2ccc3ccccc3c2=O)cc1OCC | -11 | 3 | -2 | 1 | 2 | 6 | . | .
